Data from ChEMBL document CHEMBL4190353, “Synthesis, structure-activity relationships and preliminary mechanism of action of novel water-soluble 4-quinolone-3-carboxamides as antiproliferative agents” (Eur J Med Chem, 2017).
The source made the active and inactive calls. The calls are words filed in the database; no cut-off is given here.

Assays:
HCT-116 [1] = test: Induction of apoptosis in human HCT116 cells assessed as early apoptotic cells level pre-incubated with 20 uM pan-caspase inhibitor Z-VAD-FMK for 5 hrs followed by compound addition and further incubated for 48 hrs by Annexin V-FITC/PI staining based cytometry (reference value: 1.1%); format: functional; set-up: scale not given: the % may be the effect or the level left
HCT-116 [2] = test: Induction of apoptosis in human HCT116 cells assessed as subG1 phase cells level at 2 uM incubated for 24 hrs by […]PI staining based cytometry (reference value: 1%); format: functional
Summary of the method: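 Cells were treated for 24 h, then fixed in 75% ethanol at -20 °C overnight. RNA was digested with 0.2 mg/mL RNase A for 30 min at 37 °C. Cells were stained with 50 µg/mL PI for 30 min in the dark, and DNA content was read by flow cytometry.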

MCF7 = test: Cytotoxicity against human MCF7 cells assessed as reduction in cell viability incubated for 24 hrs by MTT assay; format: functional, cell-based; conditions: MCF7, 24 h
Summary of the method: (§1)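 Cells were kept in McCoy's 5A with 10% fetal bovine serum, streptomycin and 100 units·mL⁻¹ penicillin at 37 °C under 5% CO₂/95% air. Viability was read by MTT optical density. IC50 is the concentration that lowers optical density by 50% relative to untreated cells. Values are means with SD of at least three independent determinations.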

HCT-116 [3] = test: Induction of apoptosis in human HCT116 cells assessed as increase in cleaved PARP level at 4 to 8 uM incubated for 24 hrs by Western blot method; format: functional, cell-based
Summary of the method: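 Lysates were made in SDS buffer (2% SDS, 50 mM Tris-HCl pH 6.8) and quantified by BCA. Equal protein was run on 10% SDS-PAGE and transferred to PVDF. Membranes were blocked in 5% milk, probed overnight at 4 °C for cleaved PARP (1:1000) with GAPDH (1:5000), and detected with HRP secondary antibody and ECL.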

HCT-116 [4] = test: Induction of apoptosis in Bax-/- human HCT116 cells assessed as early apoptotic cells level pre-incubated with 20 uM pan-caspase inhibitor Z-VAD-FMK for 5 hrs followed by compound addition and further incubated for 48 hrs by Annexin V-FITC/PI staining based cytometry (reference value: 6.8%); format: functional; set-up: scale not given: the % may be the effect or the level left
HCT-116 [5] = test: […] of ROS generation in human HCT116 cells pre-treated with 7.5 mM L-NAC for […] followed by 8 uM compound addition and further incubated for 24 hrs by H2DCFDA dye based flow cytometry; format: functional, cell-based
Summary of the method: (§2)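 HCT116 cells pre-treated 5 h with H2O, 7.5 mM L-NAC or 7.5 mM GSH, then exposed to compound for 24 h. Cells collected, washed twice in PBS, and resuspended in serum-free McCoy's 5A with 10 nM H2DCFDA for 20 min at 37 °C in the dark. After two PBS washes, relative ROS measured by flow cytometry.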

[6] = Solubility in water; format: physicochemical
HCT-116 [7] = test: Induction of apoptosis in human HCT116 cells assessed as necrotic cells level at 2 uM incubated for 24 hrs by Annexin V-FITC/PI staining based cytometry (reference value: 1.6%); format: functional
HCT-116 [8] = test: Induction of apoptosis in Bax-/- human HCT116 cells assessed as viable cells level incubated for 48 hrs by Annexin V-FITC/PI staining based cytometry (reference value: 92.9%); format: functional
Summary of the method: (§3)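 Cells were plated at 5×10^5 per well and treated once 80% confluent. After trypsinisation and two washes in ice-cold PBS (pH 7.4), cells were stained with Annexin V-FITC and PI for 15 min at room temperature in the dark. Analysis was by flow cytometry. The legend gives vehicle or 4 µM for the p53-/- and Bax-/- lines.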

HepG2 = test: Cytotoxicity against human HepG2 cells assessed as reduction in cell viability incubated for 24 hrs by MTT assay; format: functional, cell-based; conditions: HepG2, 24 h; summary of the method: as §1
HCT-116 [9] = test: Induction of apoptosis in human HCT116 cells assessed as early apoptotic cells level at 4 uM incubated for 24 hrs by Annexin V-FITC/PI staining based cytometry (reference value: 1.3%); format: functional
HCT-116 [10] = test: Induction of apoptosis in human HCT116 cells assessed as late apoptotic cells level at 4 uM incubated for 24 hrs by Annexin V-FITC/PI staining based cytometry (reference value: 0.5%); format: functional
HCT-116 [11] = test: Induction of apoptosis in human HCT116 cells assessed as increase in cleaved PARP level pre-treated with 7.5 mM GSH for 6 hrs followed by 4 to 8 uM compound addition and further incubated for 24 hrs by Western blot method; format: functional, cell-based
BGC-823 = test: Cytotoxicity against human BGC823 cells assessed as reduction in cell viability incubated for 24 hrs by MTT assay; format: functional, cell-based; conditions: BGC-823, 24 h; summary of the method: as §1
RKO [12] = test: Inhibition of colony formation of human RKO cells incubated for 24 hrs by crystal violet staining based photography; format: functional, cell-based
Summary of the method: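 Cells (HCT116, RKO, HCT116 p53-/-, HCT116 Bax-/-) seeded at 300 per well in 12-well plates for 48 h, then treated 24 h. Drug medium replaced with fresh medium; about 10 days later colonies stained 15 min with crystal violet, photographed and counted. Run in triplicate.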

RKO [13] = test: Cytotoxicity against human RKO cells assessed as reduction in cell viability incubated for 24 hrs by CCK8 assay; format: functional, cell-based
Summary of the method: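 Cells were seeded at 3×10^4 per well, grown 24 h, then exposed to increasing concentrations for 24 h. CCK-8 reagent was added for 1 h at 37 °C and absorbance was read at 450 nm. Cells were kept in McCoy's 5A with 10% FBS, and n=3.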

HCT-116 [14] = test: […] of ROS generation in human HCT116 cells at 8 uM incubated for 24 hrs by H2DCFDA dye based flow cytometry; format: functional, cell-based; summary of the method: as §2
HCT-116 [15] = test: Induction of apoptosis in human HCT116 cells assessed as viable cells level incubated for 48 hrs by Annexin V-FITC/PI staining based cytometry (reference value: 98.7%); format: functional
HCT-116 [16] = test: Induction of apoptosis in Bax-/- human HCT116 cells assessed as early apoptotic cells level incubated for 48 hrs by Annexin V-FITC/PI staining based cytometry (reference value: 6.8%); format: functional; summary of the method: as §3
HCT-116 [17] = test: Induction of apoptosis in human HCT116 cells assessed as viable cells level at 4 uM incubated for 24 hrs by Annexin V-FITC/PI staining based cytometry (reference value: 96.6%); format: functional
HCT-116 [18] = test: Induction of apoptosis in human HCT116 cells assessed as viable cells level at 2 uM incubated for 24 hrs by Annexin V-FITC/PI staining based cytometry (reference value: 96.6%); format: functional
HCT-116 [19] = test: Cytotoxicity in human HCT116 cells assessed as reduction in cell viability pre-treated with 7.5 mM GSH followed by 16 to 32 uM compound addition and further incubated for 24 hrs by CCK8 assay; format: functional, cell-based
Summary of the method: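 HCT116 cells were pretreated with H2O, 7.5 mM L-NAC or 7.5 mM GSH, then exposed to 4, 16 or 32 µM for 24 h. Viability was read by CCK-8, with 1 h reagent incubation at 37 °C and absorbance at 450 nm. n=3.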

RKO [20] = test: Cytotoxicity against human RKO cells assessed as reduction in cell viability incubated for 24 hrs by MTT assay; format: functional, cell-based; summary of the method: as §1
HCT-8 = test: Cytotoxicity against human HCT8 cells assessed as reduction in cell viability incubated for 24 hrs by MTT assay; format: functional, cell-based; conditions: HCT-8, 24 h; summary of the method: as §1

## CCN(CC)CCCNC(=O)c1cn(CCCc2ccccc2)c2cc(Cl)ccc2c1=O.Cl
HCT-116 [1]
  Activity: 14.2%
HCT-116 [2]
  Activity: 6.5%
MCF7
  IC50: 5.02 µM
HCT-116 [3]
  Activity: Active
HCT-116 [4]
  Activity: 10.2%
HCT-116 [5]
  inhibition: inactive
[6]
  solubility: > 10000 µg/mL
HCT-116 [7]
  Activity: 1%
HCT-116 [8]
  Activity: 65.1%
HepG2
  IC50: 3.94 µM
HCT-116 [9]
  Activity: 38.2%
HCT-116 [10]
  Activity: 4.8%
HCT-116 [11]
  Activity: inactive
BGC-823
  IC50: 4.92 µM
RKO [12]
  inhibition: Dose-dependent effect
RKO [13]
  IC50: 4.87 µM
  growth inhibition (GI): Dose-dependent effect
HCT-116 [14]
  inhibition: Active
HCT-116 [15]
  Activity: 62.5%
HCT-116 [16]
  Activity: 33%
HCT-116 [17]
  Activity: 52.7%
HCT-116 [18]
  Activity: 79.3%
HCT-116 [19]
  Activity: inactive
RKO [20]
  IC50: 4.87 µM
HCT-8
  IC50: 6.82 µM
